Assay results: ChEMBL document CHEMBL1671676, “In vitro activity of nemonoxacin, a novel nonfluorinated quinolone, against 2,440 clinical isolates” (2009)

Assays:
Type in all cases: functional
Set-up in all cases: scale not given: the % may be the effect or the level left
Staphylococcus aureus [1] = assay: Antibacterial activity against community-associated methicillin-resistant Staphylococcus aureus assessed as percent cumulative susceptible isolates at minimum inhibitory concentration of […] by CLSI broth microdilution method
Enterococcus faecalis [2] = assay: Antibacterial activity against Enterococcus faecalis assessed as percent cumulative susceptible isolates at minimum inhibitory concentration of […] by CLSI broth microdilution method
Enterococcus faecalis [3] = assay: Antibacterial activity against Enterococcus faecalis assessed as percent cumulative susceptible isolates at minimum inhibitory concentration of 1 ug/ml by CLSI broth microdilution method
[4] = system: Staphylococcus epidermidis; assay: Antibacterial activity against methicillin-susceptible Staphylococcus epidermidis assessed as percent cumulative susceptible isolates at minimum inhibitory concentration of […] by CLSI broth microdilution method
Pseudomonas aeruginosa [5] = assay: Antibacterial activity against Pseudomonas aeruginosa assessed as percent cumulative susceptible isolates at minimum inhibitory concentration of 1 ug/ml by CLSI broth microdilution method
Acinetobacter baumannii [6] = assay: Antibacterial activity against Acinetobacter baumannii assessed as percent cumulative susceptible isolates at minimum inhibitory concentration of 0.5 ug/ml by CLSI broth microdilution method
Proteus mirabilis [7] = assay: Antibacterial activity against Proteus mirabilis assessed as percent cumulative susceptible isolates at minimum inhibitory concentration of 32 ug/ml by CLSI broth microdilution method
Acinetobacter baumannii [8] = assay: Antibacterial activity against Acinetobacter baumannii assessed as percent cumulative susceptible isolates at minimum inhibitory concentration of 16 ug/ml by CLSI broth microdilution method
[9] = system: Staphylococcus epidermidis; assay: Antibacterial activity against methicillin-susceptible Staphylococcus epidermidis assessed as percent cumulative susceptible isolates at minimum inhibitory concentration of 4 ug/ml by CLSI broth microdilution method
Enterococcus faecalis [10] = assay: Antibacterial activity against Enterococcus faecalis assessed as percent cumulative susceptible isolates at minimum inhibitory concentration of 2 ug/ml by CLSI broth microdilution method
Escherichia coli [11] = assay: Antibacterial activity against Escherichia coli assessed as percent cumulative susceptible isolates at minimum inhibitory concentration of 1 ug/ml by CLSI broth microdilution method
Klebsiella pneumoniae [12] = assay: Antibacterial activity against Klebsiella pneumoniae assessed as percent cumulative susceptible isolates at minimum inhibitory concentration of […] by CLSI broth microdilution method
Enterococcus faecium [13] = assay: Antibacterial activity against Enterococcus faecium assessed as percent cumulative susceptible isolates at minimum inhibitory concentration of 32 ug/ml by CLSI broth microdilution method
Staphylococcus aureus [14] = assay: Antibacterial activity against methicillin-resistant Staphylococcus aureus assessed as percent cumulative susceptible isolates at minimum inhibitory concentration of […] by CLSI broth microdilution method
Klebsiella pneumoniae [15] = assay: Antibacterial activity against Klebsiella pneumoniae assessed as percent cumulative susceptible isolates at minimum inhibitory concentration of 1 ug/ml by CLSI broth microdilution method
Pseudomonas aeruginosa [16] = assay: Antibacterial activity against Pseudomonas aeruginosa assessed as percent cumulative susceptible isolates at minimum inhibitory concentration of 2 ug/ml by CLSI broth microdilution method
[17] = system: Stenotrophomonas maltophilia; assay: Antibacterial activity against Stenotrophomonas maltophilia assessed as percent cumulative susceptible isolates at minimum inhibitory concentration of 4 ug/ml by CLSI broth microdilution method
Enterococcus faecium [18] = assay: Antibacterial activity against Enterococcus faecium assessed as percent cumulative susceptible isolates at minimum inhibitory concentration of 4 ug/ml by CLSI broth microdilution method
Escherichia coli [19] = assay: Antibacterial activity against Escherichia coli assessed as percent cumulative susceptible isolates at minimum inhibitory concentration of 0.06 ug/ml by CLSI broth microdilution method
Klebsiella pneumoniae [20] = assay: Antibacterial activity against Klebsiella pneumoniae assessed as percent cumulative susceptible isolates at minimum inhibitory concentration of 4 ug/ml by CLSI broth microdilution method
[21] = system: Stenotrophomonas maltophilia; assay: Antibacterial activity against Stenotrophomonas maltophilia assessed as percent cumulative susceptible isolates at minimum inhibitory concentration of 1 ug/ml by CLSI broth microdilution method
Enterobacter cloacae [22] = assay: Antibacterial activity against Enterobacter cloacae assessed as percent cumulative susceptible isolates at minimum inhibitory concentration of 8 ug/ml by CLSI broth microdilution method
Pseudomonas aeruginosa [23] = assay: Antibacterial activity against Pseudomonas aeruginosa assessed as percent cumulative susceptible isolates at minimum inhibitory concentration of […] by CLSI broth microdilution method
Klebsiella oxytoca = assay: Antibacterial activity against Klebsiella oxytoca assessed as percent cumulative susceptible isolates at minimum inhibitory concentration of […] by CLSI broth microdilution method
Staphylococcus aureus [24] = assay: Antibacterial activity against methicillin-susceptible Staphylococcus aureus assessed as percent cumulative susceptible isolates at minimum inhibitory concentration of 32 ug/ml by CLSI broth microdilution method
Method in brief: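 Clinical isolates tested by CLSI broth microdilution using 96-well panels of doubling drug dilutions in cation-adjusted Mueller-Hinton broth with 5% lysed horse blood. MIC was read from these panels. Panel quality control used CLSI ATCC strains, including S. pneumoniae 49619, S. aureus 29213, E. faecalis 29212 and E. coli 25922. Cumulative percentages of isolates were tabulated at each MIC.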

Escherichia coli [25] = assay: Antibacterial activity against Escherichia coli assessed as percent cumulative susceptible isolates at minimum inhibitory concentration of […] by CLSI broth microdilution method
Acinetobacter baumannii [26] = assay: Antibacterial activity against Acinetobacter baumannii assessed as percent cumulative susceptible isolates at minimum inhibitory concentration of 1 ug/ml by CLSI broth microdilution method
Proteus mirabilis [27] = assay: Antibacterial activity against Proteus mirabilis assessed as percent cumulative susceptible isolates at minimum inhibitory concentration of 4 ug/ml by CLSI broth microdilution method
Escherichia coli [28] = assay: Antibacterial activity against Escherichia coli assessed as percent cumulative susceptible isolates at minimum inhibitory concentration of 32 ug/ml by CLSI broth microdilution method
Streptococcus pneumoniae = assay: Antibacterial activity against penicillin-resistant Streptococcus pneumoniae assessed as percent cumulative susceptible isolates at minimum inhibitory concentration of […] by CLSI broth microdilution method
Staphylococcus aureus [29] = assay: Antibacterial activity against methicillin-susceptible Staphylococcus aureus assessed as percent cumulative susceptible isolates at minimum inhibitory concentration of 8 ug/ml by CLSI broth microdilution method
Enterobacter cloacae [30] = assay: Antibacterial activity against Enterobacter cloacae assessed as percent cumulative susceptible isolates at minimum inhibitory concentration of 0.06 ug/ml by CLSI broth microdilution method
Enterobacter cloacae [31] = assay: Antibacterial activity against Enterobacter cloacae assessed as percent cumulative susceptible isolates at minimum inhibitory concentration of 1 ug/ml by CLSI broth microdilution method
Klebsiella pneumoniae [32] = assay: Antibacterial activity against Klebsiella pneumoniae assessed as percent cumulative susceptible isolates at minimum inhibitory concentration of 32 ug/ml by CLSI broth microdilution method
Acinetobacter baumannii [33] = assay: Antibacterial activity against Acinetobacter baumannii assessed as percent cumulative susceptible isolates at minimum inhibitory concentration of […] by CLSI broth microdilution method
Staphylococcus aureus [34] = assay: Antibacterial activity against methicillin-resistant Staphylococcus aureus assessed as percent cumulative susceptible isolates at minimum inhibitory concentration of 1 ug/ml by CLSI broth microdilution method
Staphylococcus aureus [35] = assay: Antibacterial activity against hospital-associated methicillin-resistant Staphylococcus aureus assessed as percent cumulative susceptible isolates at minimum inhibitory concentration of 8 ug/ml by CLSI broth microdilution method

SMILES | Activity (Staphylococcus aureus [1]) | Activity (Enterococcus faecalis [2]) | Activity (Enterococcus faecalis [3]) | Activity [4] | Activity (Pseudomonas aeruginosa [5]) | Activity (Acinetobacter baumannii [6]) | Activity (Proteus mirabilis [7]) | Activity (Acinetobacter baumannii [8]) | Activity [9] | Activity (Enterococcus faecalis [10]) | Activity (Escherichia coli [11]) | Activity (Klebsiella pneumoniae [12]) | Activity (Enterococcus faecium [13]) | Activity (Staphylococcus aureus [14]) | Activity (Klebsiella pneumoniae [15]) | Activity (Pseudomonas aeruginosa [16]) | Activity [17] | Activity (Enterococcus faecium [18]) | Activity (Escherichia coli [19]) | Activity (Klebsiella pneumoniae [20]) | also measured
C[C@H]1COc2c(N3CCN(C)CC3)c(F)cc3c(=O)c(C(=O)O)cn1c23.C[C@H]1COc2c(N3CCN(C)CC3)c(F)cc3c(=O)c(C(=O)O)cn1c23.O [LEVOFLOXACIN] | 24% | 2.5% | 35.8% | 53.5% | 59.9% | 86.7% | 100% | 100% | 62.8% | 67.9% | 75.1% | 78.4% | 100% | 8.7% | 92.5% | 70.1% | 84.6% | 28.9% | 66.4% | 96% | Activity [21]: 46.2%; Activity (Enterobacter cloacae [22]): 98.6%; Activity (Pseudomonas aeruginosa [23]): 10.2%; Activity (Klebsiella oxytoca): 100%; Activity (Staphylococcus aureus [24]): 100%; Activity (Escherichia coli [25]): 70%; Activity (Acinetobacter baumannii [26]): 93.3%; Activity (Proteus mirabilis [27]): 93.9%; Activity (Escherichia coli [28]): 100%; Activity (Streptococcus pneumoniae): 3.1%; Activity (Staphylococcus aureus [29]): 93.6%; Activity (Enterobacter cloacae [30]): 87.5%; Activity (Enterobacter cloacae [31]): 91.7%; Activity (Klebsiella pneumoniae [32]): 100%; Activity (Acinetobacter baumannii [33]): 80%; Activity (Staphylococcus aureus [34]): 9.4%; Activity (Staphylococcus aureus [35]): 4%
COc1c(N2C[C@@H](C)C[C@H](N)C2)ccc2c(=O)c(C(=O)O)cn(C3CC3)c12 [NEMONOXACIN] | 60% | 67.9% | 90.1% | 86% | 51.1% | 86.7% | 93.9% | 100% | 100% | 97.5% | 74.8% | 68.3% | 79% | 16.5% | 86.9% | 66.4% | 73.1% | 42.1% | 22.7% | 94% | Activity [21]: 26.9%; Activity (Enterobacter cloacae [22]): 95.8%; Activity (Pseudomonas aeruginosa [23]): 4.4%; Activity (Klebsiella oxytoca): 81.3%; Activity (Staphylococcus aureus [24]): 100%; Activity (Escherichia coli [25]): 68.8%; Activity (Acinetobacter baumannii [26]): 93.3%; Activity (Proteus mirabilis [27]): 81.8%; Activity (Escherichia coli [28]): 93.2%; Activity (Streptococcus pneumoniae): 84.4%; Activity (Staphylococcus aureus [29]): 99.2%; Activity (Enterobacter cloacae [30]): 8.3%; Activity (Enterobacter cloacae [31]): 91.7%; Activity (Klebsiella pneumoniae [32]): 98%; Activity (Acinetobacter baumannii [33]): 73.3%; Activity (Staphylococcus aureus [34]): 34.6%; Activity (Staphylococcus aureus [35]): 68.7%
